One data set deals with HEK-293T. The data set can be described thus: Cytotoxicity against human HEK293T cells assessed as reduction in cell viability at 10 uM measured after 24 hrs by CCK8 assay. It is filed as cell-based. For orientation: Tetrazolium assays rely on reduction of a dye to a coloured formazan, in cell work by metabolically active cells.
In data set [1] the target is T1, PXR (NR1I2); CYP3A4 promoter reporter (Homo sapiens, UniProt O75469).
T1 sequence (O75469 whole entry): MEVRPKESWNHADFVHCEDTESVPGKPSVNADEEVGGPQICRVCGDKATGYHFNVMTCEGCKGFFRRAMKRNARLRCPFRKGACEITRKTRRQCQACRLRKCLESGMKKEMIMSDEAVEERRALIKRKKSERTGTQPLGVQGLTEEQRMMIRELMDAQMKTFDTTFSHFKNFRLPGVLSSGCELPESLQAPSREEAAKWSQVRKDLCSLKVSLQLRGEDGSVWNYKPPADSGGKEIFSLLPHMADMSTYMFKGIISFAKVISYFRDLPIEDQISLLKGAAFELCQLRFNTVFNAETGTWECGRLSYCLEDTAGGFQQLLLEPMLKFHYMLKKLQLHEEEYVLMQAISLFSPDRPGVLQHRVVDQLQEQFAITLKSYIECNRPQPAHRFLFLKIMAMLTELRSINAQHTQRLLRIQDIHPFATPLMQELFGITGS
As to the kind of experiment: Agonist activity at human PXR transfected in human HEK293T cells co-transfected with CYP3A4-Luc plasmid at 10 uM incubated for 24 hrs by dual-luciferase reporter gene assay relative to control. (In general: In a reporter assay the amount or activity of a reporter protein is the signal.)

Data set [2] has as its target T2, Nuclear receptor subfamily 1 group I member 2 (Homo sapiens, UniProt O75469).
T2 sequence (O75469 whole entry): T1 sequence (O75469 whole entry)
The data set can be described thus: Agonist activity at PXR in human HepaRG cells assessed as upregulation of CYP2B6 mRNA expression at 10 uM by RT-qPCR analysis. It is filed as cell-based. The procedure, abridged: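 HepaRG cells exposed to test agents at 10 μM, with rifampicin (10 μM) as reference agonist. CYP2B6 mRNA quantified by RT-qPCR, normalized to β-ACTIN housekeeping gene. Mean ± SD, n = 3.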
(Quantitative PCR measures a nucleic acid by following its amplification.)

As to `C=C1[C@H](OC(=O)c2ccccc2)C[C@H]2[C@@H]([C@H]3O[C@]3(C)C(=O)[C@@]3(OC(C)=O)C[C@H](C)[C@H](OC(=O)c4ccccc4)[C@@H]3[C@H]1OC(C)=O)C2(C)C`, in the data set on HEK-293T, the Activity result is on record as “Non-Toxic”.

For orientation: fold induction means the ratio of treated to control signal. For the compound `CC(=O)O[C@@H]1[C@H]2[C@@H](OC(=O)c3ccccc3)[C@@H](C)C[C@]2(OC(C)=O)C(=O)/C(C)=C/[C@@H]2[C@H](CC[C@H]1C)C2(C)C`, in data set [1], the fold induction at 24 h, 10 µM was 4.9. Further, the Activity result in the data set with HEK-293T is “Non-Toxic”.

For the compound `C=C1CC[C@H]2[C@@H]([C@@H]3O[C@]4(C=C3C)C[C@H](C)[C@H](OC(=O)c3ccccc3)[C@@H]4[C@H]1OC(C)=O)C2(C)C`, the Activity result in the data set on HEK-293T is “Non-Toxic”.

Turning to `C=C1[C@H](O)C[C@H]2[C@@H](/C=C(\C)C(=O)[C@@]3(OC(C)=O)C[C@H](C)[C@H](OC(=O)c4ccccc4)[C@@H]3[C@H]1OC(C)=O)C2(C)C`, the Activity entry with HEK-293T was “Non-Toxic”.

Regarding `C=C1[C@H](OC(C)=O)C[C@H]2[C@@H](/C=C(\C)C(=O)[C@@]3(O)C[C@H](C)[C@H](OC(C)=O)[C@@H]3[C@H]1OC(C)=O)C2(C)C`, the Activity entry in the data set on HEK-293T is listed as “Non-Toxic”.

With `CC(=O)O[C@]12C[C@H](C)[C@H](OC(=O)c3cccnc3)[C@@H]1[C@H]1O[C@@]1(C)CC[C@H]1[C@@H](/C=C(\C)C2=O)C1(C)C`, the Activity result in the data set with HEK-293T is reported as “Non-Toxic”.

Take `C=C1[C@H](OC(=O)c2ccccc2)C[C@H]2[C@@H](/C=C(\C)C(=O)[C@@]3(O)C[C@H](C)[C@H](OC(=O)c4ccccc4)[C@@H]3[C@H]1OC(C)=O)C2(C)C`: the Activity entry in the data set with HEK-293T was “Non-Toxic”.

Take `CC(=O)O[C@]12C[C@H](C)[C@H](OC(=O)c3ccccc3)[C@@H]1/C=C(\CO)C(=O)C[C@H]1[C@@H](/C=C(\C)C2=O)C1(C)C`: the Activity entry in the data set on HEK-293T is given as “Non-Toxic”.

Take `C/C1=C\[C@@H]2[C@H](CC(=O)/C(COC(=O)c3ccccc3)=C/[C@H]3[C@@H](O)[C@@H](C)C[C@]3(O)C1=O)C2(C)C`: in the data set with HEK-293T, the Activity result is “Non-Toxic”.

As to `C=C1[C@H](OC(=O)c2cccnc2)C[C@H]2[C@@H](/C=C(\C)C(=O)[C@@]3(OC(C)=O)C[C@H](C)[C@H](OC(=O)c4ccccc4)[C@@H]3[C@H]1OC(C)=O)C2(C)C`, the Activity entry in data set [2] is on record as “Active”; in the data set with HEK-293T it was “Non-Toxic”. The compound further yielded a fold induction at 24 h, 10 µM in data set [1] of 6.9.

As to `C=C1[C@H](OC(=O)c2cccs2)C[C@H]2[C@@H](/C=C(\C)C(=O)[C@@]3(O)C[C@H](C)[C@H](O)[C@@H]3[C@H]1O)C2(C)C`, the Activity entry in the data set with HEK-293T is on record as “Non-Toxic”.

As for `C=C1CC[C@H]2[C@@H](/C=C(\C)C(=O)[C@@]3(OC(C)=O)C[C@H](C)[C@H](OC(=O)c4cccnc4)[C@@H]3[C@H]1OC(C)=O)C2(C)C`, in the data set on HEK-293T, the Activity entry is on record as “Non-Toxic”.

On to `C=C1CC[C@H](C(C)(C)O)/C=C/C(C)=C\[C@@]2(O)C[C@H](C)[C@H](OC(=O)c3ccccc3)[C@@H]2[C@H]1OC(C)=O`, for which, in the data set on HEK-293T, the Activity result is “Non-Toxic”.

For `C=C1[C@H](OC(C)=O)C[C@H]2[C@@H](/C=C(\C)C(=O)[C@@]3(O)C[C@H](C)[C@H](O)[C@@H]3[C@H]1O)C2(C)C`, the Activity result with HEK-293T was “Non-Toxic”.

In the case of `CC(=O)OC/C1=C/C[C@H]2[C@@H](/C=C(\C)C(=O)[C@@]3(O)C[C@H](C)[C@H](OC(C)=O)[C@@H]3[C@H]1OC(C)=O)C2(C)C`, the Activity entry with HEK-293T is reported as “Non-Toxic”.

As for `C=C1CC[C@H]2[C@@H](/C=C(\C)C(=O)[C@@]3(O)C[C@H](C)[C@H](O)[C@@H]3[C@H]1O)C2(C)C`, in the data set on HEK-293T, the Activity entry is on record as “Non-Toxic”.

For the compound `CC(=O)O[C@@H]1[C@H]2[C@@H](OC(=O)c3ccccc3)[C@@H](C)C[C@]2(OC(C)=O)C(=O)[C@@]2(C)O[C@@H]2[C@@H]2[C@H](C[C@@H](OC(=O)c3ccccc3)[C@]13CO3)C2(C)C`, the Activity entry in the data set on HEK-293T was “Non-Toxic”.

For the compound `C=C1[C@H](OC(=O)c2ccccc2)C[C@H]2[C@@H](/C=C(\C)C(=O)[C@@]3(O)C[C@H](C)[C@H](O)[C@@H]3[C@H]1OC(=O)c1ccccc1)C2(C)C`, the Activity entry with HEK-293T was “Non-Toxic”.

`CC(=O)O[C@H]1[C@@H](C)[C@H](OC(=O)c2ccccc2)C[C@H]2[C@@H](C[C@@H](C)C(=O)[C@@]3(OC(C)=O)C[C@H](C)[C@H](OC(=O)c4ccccc4)[C@H]13)C2(C)C` returned a fold induction at 24 h, 10 µM in data set [1] of 3.4. In addition, the Activity entry in the data set on HEK-293T is “Non-Toxic”.

With `C=C1CC[C@H](C(C)(C)OC)/C=C/C(C)=C\[C@@]2(O)C[C@H](C)[C@H](OC(=O)c3ccccc3)[C@@H]2[C@H]1OC(C)=O`, the Activity result in the data set on HEK-293T is recorded as “Non-Toxic”.

Turning to `C=C1C(=O)C[C@H]2[C@@H](/C=C(\C)C(=O)[C@@]3(OC(C)=O)C[C@H](C)[C@H](OC(=O)c4ccccc4)[C@@H]3[C@H]1OC(C)=O)C2(C)C`, the Activity result with HEK-293T is on record as “Toxic”.

As to `C=C1CC[C@H]2[C@@H](/C=C(\C)C(=O)[C@@]3(OC(C)=O)C[C@H](C)[C@H](OC(=O)c4ccccc4)[C@@H]3[C@H]1OC(C)=O)C2(C)C`, the Activity entry with HEK-293T is listed as “Non-Toxic”.

For the compound `C=C1CC[C@H]2[C@@H](C[C@@H](C)C(=O)[C@@]3(OC(C)=O)C[C@H](C)[C@H](OC(=O)c4ccccc4)[C@@H]3[C@H]1OC(C)=O)C2(C)C`, the Activity result with HEK-293T was “Non-Toxic”.

As to `C=C1[C@H](OC(=O)c2ccccc2)C[C@H]2[C@@H](/C=C(\C)C(=O)[C@@]3(OC(C)=O)C[C@H](C)[C@H](OC(=O)c4ccccc4)[C@@H]3[C@H]1OC(C)=O)C2(C)C`, the Activity result in the data set with HEK-293T is “Non-Toxic”.

As for `CC(=O)OC/C1=C/C[C@H]2[C@@H](/C=C(\C)C(=O)[C@@]3(OC(C)=O)C[C@H](C)[C@H](OC(=O)c4ccccc4)[C@@H]3[C@H]1OC(C)=O)C2(C)C`, the Activity result in the data set on HEK-293T was “Non-Toxic”.

On to `C=C1[C@H](O)C[C@H]2[C@@H](/C=C(\C)C(=O)[C@@]3(O)C[C@H](C)[C@H](O)[C@@H]3[C@H]1O)C2(C)C`, for which the Activity entry with HEK-293T is listed as “Non-Toxic”.

Consider `C=C1[C@H](OC(=O)c2ccco2)C[C@H]2[C@@H](/C=C(\C)C(=O)[C@@]3(O)C[C@H](C)[C@H](O)[C@@H]3[C@H]1O)C2(C)C`, for which the Activity result in the data set with HEK-293T is recorded as “Non-Toxic”.

With `C=C1CC[C@H]2[C@@H](/C=C(\C)C(=O)[C@@]3(O)C[C@H](C)[C@H](O)[C@@H]3C1=O)C2(C)C`, the Activity entry with HEK-293T is “Toxic”.

Consider `C=C1CC[C@H]2[C@@H](/C=C(\C)C(=O)[C@@]3(OC(C)=O)C[C@H](C)[C@H](O)[C@@H]3[C@H]1OC(=O)/C=C/c1ccccc1)C2(C)C`, for which, in the data set with HEK-293T, the Activity entry is listed as “Toxic”.

For the compound `C=C1CC[C@H]2[C@@H](/C=C(\C)C(=O)[C@@]3(OC(C)=O)C[C@H](C)[C@H](OC(=O)/C=C/c4ccccc4)[C@@H]3[C@H]1O)C2(C)C`, the Activity result in the data set with HEK-293T is recorded as “Toxic”.

For `C=C(C)[C@@H]1/C=C/C(C)=C\[C@@]2(O)C[C@H](C)[C@H](OC(=O)c3ccccc3)[C@@H]2[C@@H](OC(C)=O)C(=C)CC1`, in the data set on HEK-293T, the Activity result is “Non-Toxic”.

For `C=C1CC[C@H]2[C@@H](/C=C(\C)C(=O)[C@@]3(OC(C)=O)C[C@H](C)[C@H](OC(=O)/C=C/c4ccccc4)[C@@H]3[C@H]1OC(C)=O)C2(C)C`, the Activity result with HEK-293T was “Non-Toxic”.

With `C=C1[C@H](OC(=O)c2ccccc2)C[C@H]2[C@@H](/C=C(\C)[C@H](OC(C)=O)[C@@]3(O)C[C@H](C)[C@H](OC(=O)c4ccccc4)[C@@H]3[C@H]1OC(C)=O)C2(C)C`, the Activity result in the data set on HEK-293T is recorded as “Non-Toxic”.
